Results from ChEMBL document CHEMBL4145650, “Napabucasin and Related Heterocycle-Fused Naphthoquinones as STAT3 Inhibitors with Antiproliferative Activity against Cancer Cells” (J Nat Prod, 2018).
The source made the active and inactive calls. The rule behind the calls is not given here.

Columns and labels:
MDA-MB-231 [1] = assay: Induction of apoptosis in human MDA-MB-231 cells assessed as early apoptotic cells at 10 umol/L measured after 6 hrs by annexin-V-FITC/7-AAD staining based flow cytometric analysis relative to control; type: functional
MDA-MB-231 [2] = assay: Cell cycle arrest in human MDA-MB-231 cells assessed as accumulation at G1 phase at 30 uM measured after 24 hrs by propidium iodide staining based flow cytometry (reference value: 62%); type: functional
MDA-MB-231 [3] = assay: Cell cycle arrest in human MDA-MB-231 cells assessed as accumulation at S phase at 30 uM measured after 24 hrs by propidium iodide staining based flow cytometry (reference value: 12%); type: functional
K562 [4] = assay: Antiproliferative activity against human K562 cells measured after 48 hrs by MTT assay; type: functional, cell-based; details: K562, 48 h
In short: (§1)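 Cells kept in 10% FBS medium with penicillin/streptomycin/L-glutamine at 37 °C, 5% CO2 (MDA-MB-231 in DMEM, K562 in RPMI 1640). Viability read by MTT reduction to formazan after 48 h of exposure. IC50 obtained by nonlinear regression against vehicle control, given as mean ±SD of three independent experiments (n = 2 where footnoted).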

MDA-MB-231 [5] = assay: Induction of apoptosis in human MDA-MB-231 cells assessed as viable cells at 10 umol/L measured after 6 hrs by annexin-V-FITC/7-AAD staining based flow cytometric analysis (reference value: 97 to 98%); type: functional; details: MDA-MB-231, 6 h, read-out: Activity
MDA-MB-231 [6] = assay: Cell cycle arrest in human MDA-MB-231 cells assessed as accumulation at G2 phase at 10 uM measured after 24 hrs by propidium iodide staining based flow cytometry (reference value: 23%); type: functional
K562 [7] = assay: Induction of superoxide generation in human K562 cells at 5 umol/L measured after 24 hrs in presence of NQO1 inhibitor dicoumarol by DHE staining based flow cytometry; type: functional, cell-based
In short: (§2)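 Cells were treated with compound at 5 μmol/L or DMSO for 24 h, with or without dicoumarol preincubation (5 μmol/L, 30 min), then stained with DHE for 30 min. 2-OH-DHE fluorescence was read by flow cytometry and expressed relative to vehicle control. At least three independent measurements.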

MDA-MB-231 [8] = assay: Induction of superoxide generation in human MDA-MB-231 cells at 5 umol/L measured after 24 hrs by DHE staining based flow cytometry; type: functional, cell-based; in short: as §2
MDA-MB-231 [9] = assay: Induction of apoptosis in human MDA-MB-231 cells assessed as viable cells at 10 umol/L measured after 4 hrs by annexin-V-FITC/7-AAD staining based flow cytometric analysis (reference value: 97 to 98%); type: functional; details: MDA-MB-231, 4 h, read-out: Activity
MDA-MB-231 [10] = assay: Cell cycle arrest in human MDA-MB-231 cells assessed as accumulation at G1 phase at 10 uM measured after 24 hrs by propidium iodide staining based flow cytometry (reference value: 62%); type: functional
MDA-MB-231 [11] = assay: Induction of superoxide generation in human MDA-MB-231 cells at 5 umol/L measured after 24 hrs in presence of NQO1 inhibitor dicoumarol by DHE staining based flow cytometry; type: functional, cell-based; in short: as §2
MDA-MB-231 [12] = assay: Induction of apoptosis in human MDA-MB-231 cells assessed as viable cells at 10 umol/L measured after 8 hrs by annexin-V-FITC/7-AAD staining based flow cytometric analysis (reference value: 97 to 98%); type: functional; details: MDA-MB-231, 8 h, read-out: Activity
MDA-MB-231 [13] = assay: Induction of apoptosis in human MDA-MB-231 cells assessed as late apoptotic cells at 10 umol/L measured after 6 hrs by annexin-V-FITC/7-AAD staining based flow cytometric analysis relative to control; type: functional
MDA-MB-231 [14] = assay: Cell cycle arrest in human MDA-MB-231 cells assessed as accumulation at G2 phase at 3 uM measured after 24 hrs by propidium iodide staining based flow cytometry (reference value: 23%); type: functional
MDA-MB-231 [15] = assay: Cell cycle arrest in human MDA-MB-231 cells assessed as accumulation at sub-G0 phase at 1 uM measured after 24 hrs by propidium iodide staining based flow cytometry (reference value: 3%); type: functional
MDA-MB-231 [16] = assay: Cell cycle arrest in human MDA-MB-231 cells assessed as accumulation at sub-G0 phase at 30 uM measured after 24 hrs by propidium iodide staining based flow cytometry (reference value: 3%); type: functional
MDA-MB-231 [17] = assay: Induction of apoptosis in human MDA-MB-231 cells assessed as late apoptotic cells at 10 umol/L measured after 8 hrs by annexin-V-FITC/7-AAD staining based flow cytometric analysis relative to control; type: functional
MDA-MB-231 [18] = assay: Induction of apoptosis in human MDA-MB-231 cells assessed as early apoptotic cells at 10 umol/L measured after 8 hrs by annexin-V-FITC/7-AAD staining based flow cytometric analysis relative to control; type: functional
MDA-MB-231 [19] = assay: Cell cycle arrest in human MDA-MB-231 cells assessed as accumulation at S phase at 10 uM measured after 24 hrs by propidium iodide staining based flow cytometry (reference value: 12%); type: functional
MDA-MB-231 [20] = assay: Cell cycle arrest in human MDA-MB-231 cells assessed as accumulation at S phase at 3 uM measured after 24 hrs by propidium iodide staining based flow cytometry (reference value: 12%); type: functional
MDA-MB-231 [21] = assay: Cell cycle arrest in human MDA-MB-231 cells assessed as accumulation at sub-G0 phase at 3 uM measured after 24 hrs by propidium iodide staining based flow cytometry (reference value: 3%); type: functional
MDA-MB-231 [22] = assay: Induction of apoptosis in human MDA-MB-231 cells assessed as viable cells at 10 umol/L measured after 2 hrs by annexin-V-FITC/7-AAD staining based flow cytometric analysis (reference value: 97 to 98%); type: functional; details: MDA-MB-231, 2 h, read-out: Activity
MDA-MB-231 [23] = assay: Cell cycle arrest in human MDA-MB-231 cells assessed as accumulation at sub-G0 phase at 10 uM measured after 24 hrs by propidium iodide staining based flow cytometry (reference value: 3%); type: functional
MDA-MB-231 [24] = assay: Cell cycle arrest in human MDA-MB-231 cells assessed as accumulation at G2 phase at 30 uM measured after 24 hrs by propidium iodide staining based flow cytometry (reference value: 23%); type: functional
MDA-MB-231 [25] = assay: Cell cycle arrest in human MDA-MB-231 cells assessed as accumulation at G1 phase at 1 uM measured after 24 hrs by propidium iodide staining based flow cytometry (reference value: 62%); type: functional
MDA-MB-231 [26] = assay: Induction of apoptosis in human MDA-MB-231 cells assessed as viable cells at 10 umol/L measured after 24 hrs by annexin-V-FITC/7-AAD staining based flow cytometric analysis (reference value: 97 to 98%); type: functional; details: MDA-MB-231, 24 h, read-out: Activity
MDA-MB-231 [27] = assay: Cell cycle arrest in human MDA-MB-231 cells assessed as accumulation at S phase at 1 uM measured after 24 hrs by propidium iodide staining based flow cytometry (reference value: 12%); type: functional
MDA-MB-231 [28] = assay: Induction of apoptosis in human MDA-MB-231 cells assessed as early apoptotic cells at 10 umol/L measured after 24 hrs by annexin-V-FITC/7-AAD staining based flow cytometric analysis relative to control; type: functional
MDA-MB-231 [29] = assay: Induction of apoptosis in human MDA-MB-231 cells assessed as late apoptotic cells at 10 umol/L measured after 24 hrs by annexin-V-FITC/7-AAD staining based flow cytometric analysis relative to control; type: functional
MDA-MB-231 [30] = assay: Cell cycle arrest in human MDA-MB-231 cells assessed as accumulation at G1 phase at 3 uM measured after 24 hrs by propidium iodide staining based flow cytometry (reference value: 62%); type: functional
MDA-MB-231 [31] = assay: Antiproliferative activity against human MDA-MB-231 cells measured after 48 hrs by MTT assay; type: functional, cell-based; details: MDA-MB-231, 48 h; in short: as §1
MDA-MB-231 [32] = assay: Cell cycle arrest in human MDA-MB-231 cells assessed as accumulation at G2 phase at 1 uM measured after 24 hrs by propidium iodide staining based flow cytometry (reference value: 23%); type: functional
K562 [33] = assay: Induction of superoxide generation in human K562 cells at 5 umol/L measured after 24 hrs by DHE staining based flow cytometry; type: functional, cell-based; in short: as §2

Row | IC50 (K562 [4]) [nM] | IC50 (MDA-MB-231 [31]) [nM] | Structure (SMILES) | Activity (MDA-MB-231 [1]) [%] | Activity (MDA-MB-231 [2]) [%] | Activity (MDA-MB-231 [3]) [%] | viability at 10 µM (MDA-MB-231 [5]) [%] | Activity (MDA-MB-231 [6]) [%] | Activity (K562 [7]) | Activity (MDA-MB-231 [8]) | viability at 10 µM (MDA-MB-231 [9]) [%] | Activity (MDA-MB-231 [10]) [%] | Activity (MDA-MB-231 [11]) | viability at 10 µM (MDA-MB-231 [12]) [%] | Activity (MDA-MB-231 [13]) [%] | Activity (MDA-MB-231 [14]) [%] | Activity (MDA-MB-231 [15]) [%] | Activity (MDA-MB-231 [16]) | Activity (MDA-MB-231 [17]) [%] | Activity (MDA-MB-231 [18]) [%] | Activity (MDA-MB-231 [19]) [%] | also measured
1 | 2800 | 1800 | O=C1C(=O)c2ccoc2-c2ccccc21 | 4 | 62 | 14 | 91 | 24 | inactive | Active | 95 | 60 | Active | 87 | 6 | 25 | 3 | inactive | 8 | 6 | 15 | Activity (MDA-MB-231 [20]): 15%; Activity (MDA-MB-231 [21]): inactive; viability at 10 µM (MDA-MB-231 [22]): 96%; Activity (MDA-MB-231 [23]): inactive; Activity (MDA-MB-231 [24]): 22%; Activity (MDA-MB-231 [25]): 64%; viability at 10 µM (MDA-MB-231 [26]): 32%; Activity (MDA-MB-231 [27]): 15%; Activity (MDA-MB-231 [28]): 15%; Activity (MDA-MB-231 [29]): 54%; Activity (MDA-MB-231 [30]): 59%; Activity (MDA-MB-231 [32]): 19%
2 | 1600 | 4300 | CC1(C)CCC2=C(O1)c1ccccc1C(=O)C2=O [LAPACHONE] | 4 | 57 | 16 | 90 | 27 | inactive | inactive | 93 | 53 | inactive | 86 | 7 | 21 | 4 | 3% | 8 | 7 | 18 | Activity (K562 [33]): inactive; Activity (MDA-MB-231 [20]): 14%; Activity (MDA-MB-231 [21]): 3%; viability at 10 µM (MDA-MB-231 [22]): 97%; Activity (MDA-MB-231 [23]): 3%; Activity (MDA-MB-231 [24]): 24%; Activity (MDA-MB-231 [25]): 62%; viability at 10 µM (MDA-MB-231 [26]): 38%; Activity (MDA-MB-231 [27]): 14%; Activity (MDA-MB-231 [28]): 15%; Activity (MDA-MB-231 [29]): 48%; Activity (MDA-MB-231 [30]): 63%; Activity (MDA-MB-231 [32]): 20%
3 | > 10000 | > 10000 | CC1(C)CCC2=C(O1)C(=O)c1ccccc1C2=O [ALPHA-LAPACHONE] |  |  |  |  |  |  |  |  |  |  |  |  |  |  |  |  |  |  | 
